Data reported in ChEMBL document CHEMBL1129609, “Synthesis and antiviral activity evaluation of some new aminoadamantane derivatives. 2” (1996).
≈ marks a conversion by molar mass, not a printed value.

How the values were obtained:
Human alphaherpesvirus 3 [1] = test: Antiviral activity against TK-VZV virus infected HEL cell lines.; assay type: functional
Summary of the method: (§1)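 Vero (African green monkey kidney), HeLa (human epithelial) or HEL (human embryonic lung) cell monolayers infected with the virus. Readout is the minimum inhibitory concentration that reduces virus-induced cytopathicity by 50%. Values are averages of at least two separate experiments.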

HEF [2] = test: Effects on cell morphology of HEF cell lines.; assay type: functional; details: Homo sapiens
Summary of the method: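 Human embryonic skin-muscle fibroblasts were examined under the microscope for changes in normal cell morphology. The value is the minimum concentration causing a microscopically detectable alteration, averaged from at least two separate experiments.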

Semliki Forest virus = test: Antiviral activity against Semliki forest virus infected Vero cell lines.; assay type: functional; summary of the method: as §1
Human alphaherpesvirus 2 = test: Antiviral activity against HSV-2 virus infected HEF cell lines.; assay type: functional
Summary of the method: (§2)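 Human embryonic fibroblasts, from embryonic lung or embryonic skin-muscle, infected with the virus. Endpoint is the minimum inhibitory concentration that reduces virus-induced cytopathicity by 50%. Values are averages of at least two separate experiments.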

HEL [3] = test: Inhibition of HEL cell proliferation.; assay type: functional; details: Homo sapiens
Summary of the method: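 Human embryonic lung fibroblasts were used for the proliferation assay. The value is the concentration that reduces cell proliferation by 50%, averaged from at least two separate experiments.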

Coxsackievirus B4 [4] = test: Antiviral activity against Coxsackie B4 virus infected vero cell lines.; assay type: functional; details: Enterovirus B; summary of the method: as §1
[5] = test system: Human immunodeficiency virus 2; test: Antiviral activity against HIV-2 virus infected CEM cell lines.; assay type: functional, CCRF-CEM
[6] = test system: Vesicular stomatitis virus; test: Antiviral activity against vesicular stomatitis virus infected HeLa cell lines.; assay type: functional; summary of the method: as §1
Human alphaherpesvirus 1 [7] = test: Antiviral activity against HSV-1 virus infected HEF cell lines.; assay type: functional; summary of the method: as §2
Sindbis virus = test: Antiviral activity against sindbis virus infected Vero cell lines.; assay type: functional; summary of the method: as §1
Human alphaherpesvirus 3 [8] = test: Antiviral activity against TK+VZV virus infected HEL cell lines.; assay type: functional; summary of the method: as §1
MDCK [9] = test: Antiviral activity of compound was tested against morphology virus infec+ted MDCK cell lines.; assay type: functional; details: Canis lupus familiaris
Human respirovirus 3 = test: Antiviral activity against parainfluenza 3 virus infected Vero cell lines.; assay type: functional; summary of the method: as §1
[10] = test system: Mammalian orthoreovirus 1; test: Antiviral activity against Reo 1 virus infected vero cell lines.; assay type: functional; summary of the method: as §1
Influenza B virus = test: Antiviral activity against influenza B virus infected MDCK cell lines.; assay type: functional
MDCK [11] = test: Antiviral activity tested against influenza A,H1N1 virus infected MDCK cell lines.; assay type: functional; details: Canis lupus familiaris
Human alphaherpesvirus 1 [12] = test: Antiviral activity against TK-HSV-1 virus infected HEF cell lines.; assay type: functional; summary of the method: as §2
[13] = test system: Human immunodeficiency virus 1; test: Antiviral activity against HIV-1 virus infected CEM cell lines.; assay type: functional, CCRF-CEM
Vaccinia virus = test: Antiviral activity against vaccinia virus infected HEF cell lines.; assay type: functional; details: Orthopoxvirus vaccinia; summary of the method: as §2
Vero [14] = test: Effects on cell morphology of Vero cell lines.; assay type: functional; details: Chlorocebus sabaeus
Summary of the method: (§3)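 HeLa (human epithelial) or Vero (African green monkey kidney) cells were examined under the microscope for changes in normal morphology. The value is the minimum concentration causing a detectable alteration, averaged from at least two separate experiments.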

Human betaherpesvirus 5 = test: Antiviral activity against HCMV virus infected HEL cell lines.; assay type: functional; summary of the method: as §1
[15] = Antiviral activity against influenza A,H2N2 virus infected MDCK cell lines.; assay type: functional
CCRF-CEM [16] = test: Cytotoxicity against CEM cell lines.; assay type: functional; details: Homo sapiens
Coxsackievirus B4 [17] = test: Antiviral activity against Coxsackie B4 virus infected HeLa cell lines.; assay type: functional; details: Enterovirus B; summary of the method: as §1
Enterovirus C = test: Antiviral activity against polio 1 virus infected HeLa cell lines.; assay type: functional; summary of the method: as §1
[18] = test system: Vesicular stomatitis virus; test: Antiviral activity against vesicular stomatitis virus infected HEF cell lines.; assay type: functional; summary of the method: as §2
HeLa [19] = test: Effects on cell morphology of HeLa cell lines.; assay type: functional; details: Homo sapiens; summary of the method: as §3
[20] = Antiviral activity against influenza A,H3N2 virus infected MDCK cell lines.; assay type: functional
Vero [21] = test: Antiviral activity of compound was tested against Coxsackie B4 virus infected vero cell lines.; assay type: functional; details: Chlorocebus sabaeus; summary of the method: as §1
HEL [22] = test: Antiviral activity of compound was tested against HCMV virus infected HEL cell lines.; assay type: functional; details: Homo sapiens; summary of the method: as §1
Vero [23] = test: Antiviral activity of compound was tested against reo1 virus infected vero cell lines.; assay type: functional; details: Chlorocebus sabaeus; summary of the method: as §1
MDCK [24] = test: Antiviral activity of compound was tested against influenza A,H3N2 virus infected MDCK cell lines.; assay type: functional; details: Canis lupus familiaris
Vero [25] = test: Antiviral activity of compound was tested against sindbis virus infected vero cell lines.; assay type: functional; details: Chlorocebus sabaeus; summary of the method: as §1
CCRF-CEM [26] = test: Antiviral activity of compound was tested against viability virus infected CEM cell lines.; assay type: functional; details: Homo sapiens
HEL [27] = test: Antiviral activity of compound was tested against TK-VZV virus infected HEL cell lines.; assay type: functional; details: Homo sapiens; summary of the method: as §1
HEL [28] = test: Antiviral activity of compound was tested against TK+VZV virus infected HEL cell lines.; assay type: functional; details: Homo sapiens; summary of the method: as §1
HeLa [29] = test: Antiviral activity of compound was tested against stomatitis virus infected HeLa cell lines.; assay type: functional; details: Homo sapiens; summary of the method: as §1
HeLa [30] = test: Antiviral activity of compound was tested against polio-1 virus infected HeLa cell lines.; assay type: functional; details: Homo sapiens; summary of the method: as §1
HEF [31] = test: Antiviral activity of compound was tested against vaccinia virus infected HEF cell lines.; assay type: functional; details: Homo sapiens; summary of the method: as §2
HEF [32] = test: Antiviral activity of compound was tested against morphology virus infected HEF cell lines.; assay type: functional; details: Homo sapiens
HeLa [33] = test: Antiviral activity of compound was tested against Coxsackie B4 virus infected HeLa cell lines.; assay type: functional; details: Homo sapiens; summary of the method: as §1
Vero [34] = test: Antiviral activity of compound were tested against semliki forest virus infected vero cell lines.; assay type: functional; details: Chlorocebus sabaeus; summary of the method: as §1
MDCK [35] = test: Antiviral activity of compound was tested against influenza […] virus infected MDCK cell lines; assay type: functional; details: Canis lupus familiaris
CCRF-CEM [36] = test: Antiviral activity of compound was tested against HIV-1 virus infected CEM cell lines.; assay type: functional; details: Homo sapiens
Vero [37] = test: Antiviral activity of compound was tested against morphology virus infected Vero cell lines.; assay type: functional; details: Chlorocebus sabaeus
HEF [38] = test: Antiviral activity of compound was tested against vesicular virus infected HEF cell lines.; assay type: functional; details: Homo sapiens; summary of the method: as §2
HeLa [39] = test: Antiviral activity of compound was tested against morphology virus infected HeLa cell lines.; assay type: functional; details: Homo sapiens
MDCK [40] = test: Antiviral activity of compound was tested against morphology virus infected MDCK cell lines.; assay type: functional; details: Canis lupus familiaris
HEL [41] = test: Antiviral activity of compound was tested against proliferation virus infected HEL cell lines.; assay type: functional; details: Homo sapiens

For `CN(C)C1(C23CC4CC(CC(C4)C2)C3)CCCC1`, the MIC50 (Human alphaherpesvirus 3 [1]) was 30 µg/mL (≈ 121 µM), the MIC50 (HEF [2]) was 100 µg/mL (≈ 404 µM) and the MIC50 (Semliki Forest virus) was > 400 µg/mL. For the same molecule, the MIC50 (Human alphaherpesvirus 2) was > 40 µg/mL, the MIC50 (HEL [3]) was 50 µg/mL (≈ 202 µM) and the MIC50 (Coxsackievirus B4 [4]) was > 400 µg/mL. For the same molecule, the MIC50 [5] was > 40 µg/mL, the MIC50 [6] was > 100 µg/mL and the MIC50 (Human alphaherpesvirus 1 [7]) was > 40 µg/mL. For the same molecule, the MIC50 (Sindbis virus) was > 400 µg/mL, the MIC50 (Human alphaherpesvirus 3 [8]) was 30 µg/mL (≈ 121 µM) and the MIC50 (MDCK [9]) was > 250 µg/mL. The MIC50 (Human respirovirus 3) was > 400 µg/mL, the MIC50 [10] was > 400 µg/mL and the MIC50 (Influenza B virus) was > 100 µg/mL. For the same molecule, the MIC50 (MDCK [11]) was > 80 µg/mL, the MIC50 (Human alphaherpesvirus 1 [12]) was > 40 µg/mL and the MIC50 [13] was > 40 µg/mL. For the same molecule, the MIC50 (Vaccinia virus) was > 40 µg/mL, the MIC50 (Vero [14]) was > 400 µg/mL and the MIC50 (Human betaherpesvirus 5) was 40 µg/mL (≈ 162 µM). The MIC50 [15] was 19.7 µg/mL (≈ 79.6 µM), the MIC50 (CCRF-CEM [16]) was 70 µg/mL (≈ 283 µM) and the MIC50 (Coxsackievirus B4 [17]) was > 100 µg/mL. For the same molecule, the MIC50 (Enterovirus C) was > 100 µg/mL, the MIC50 [18] was > 40 µg/mL and the MIC50 (HeLa [19]) was 200 µg/mL (≈ 808 µM). The MIC50 [20] was > 100 µg/mL.
With `CN(C)CC1CCCN1C12CC3CC(CC(C3)C1)C2` (stereo unspecified) the MIC50 (Vero [21]) was > 400 µg/mL, the MIC50 (Human alphaherpesvirus 2) was > 200 µg/mL and the MIC50 [5] was > 200 µg/mL. The MIC50 (HEL [22]) was > 50 µg/mL, the MIC50 (Vero [23]) was > 400 µg/mL and the MIC50 (Human alphaherpesvirus 1 [7]) was > 200 µg/mL. The MIC50 (MDCK [24]) was 73 µg/mL (≈ 278 µM), the MIC50 (Vero [25]) was > 400 µg/mL and the MIC50 (CCRF-CEM [26]) was > 200 µg/mL. The MIC50 (HEL [27]) was > 50 µg/mL, the MIC50 (HEL [28]) was > 50 µg/mL and the MIC50 (Human respirovirus 3) was > 400 µg/mL. The MIC50 (MDCK [11]) was > 70 µg/mL, the MIC50 (HeLa [29]) was > 400 µg/mL and the MIC50 (HeLa [30]) was > 400 µg/mL. The MIC50 (Human alphaherpesvirus 1 [12]) was > 200 µg/mL, the MIC50 (HEF [31]) was > 200 µg/mL and the MIC50 (HEF [32]) was > 400 µg/mL. The MIC50 (HeLa [33]) was > 400 µg/mL, the MIC50 (Vero [34]) was > 400 µg/mL and the MIC50 [15] was 32.5 µg/mL (≈ 124 µM). For the same molecule, the MIC50 (MDCK [35]) was 60 µg/mL (≈ 229 µM), the MIC50 (CCRF-CEM [36]) was 115 µg/mL (≈ 438 µM) and the MIC50 (Vero [37]) was > 400 µg/mL. The MIC50 (HEF [38]) was > 200 µg/mL, the MIC50 (HeLa [39]) was > 400 µg/mL and the MIC50 (MDCK [40]) was > 250 µg/mL. For the same molecule, the MIC50 (HEL [41]) was > 50 µg/mL.
